Assay results from ChEMBL document CHEMBL4138245, “Design and synthesis of novel quinacrine-[1,3]-thiazinan-4-one hybrids for their anti-breast cancer activity” (Eur J Med Chem, 2018).
Activity calls are given as the source filed them. The rule behind the calls is not given here.

Assays:
[1] = test system: MDA-MB-468; assay: Antiproliferative activity against human MDA-MB-468 cells after 48 hrs by SRB assay; format: functional, cell-based; details: MDA-MB-468, 48 h
How it was run: (§1)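 SRB assay: 5,000-10,000 cells/well plated, 24 h at 37 °C/5% CO2 before drug; seven concentrations from 100 μM down (two- to ten-fold serial dilutions, DMSO ≤0.1% final) for 48 h; TCA fixation (10% final, 60 min, 4 °C), 0.4% SRB in 1% acetic acid, solubilized in 10 mM Tris base, absorbance 515-564 nm; growth = (Ti−Tz)/(C−Tz)×100; IC50 from sigmoidal variable-slope fit; triplicates, ≥2 independent experiments.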

[2] = test system: 184B5; assay: Antiproliferative activity against human 184B5 cells after 48 hrs by SRB assay; format: cell-based; details: 184B5, 48 h; how it was run: as §1
[3] = test system: BT-20; assay: Antiproliferative activity against human BT20 cells assessed as compound concentration required to show complete inhibition of cell viability up to 96 hrs by SRB assay; format: functional
[4] = test system: BT-474; assay: Antiproliferative activity against human BT474 cells assessed as compound concentration required to show complete inhibition of cell viability up to 96 hrs by SRB assay; format: functional
[5] = test system: 184B5; assay: Antiproliferative activity against human 184B5 cells at 1 to 2 uM up to 96 hrs by SRB assay; format: cell-based; details: 184b5, 96 h
[6] = test system: MCF7; assay: Cell cycle arrest in human MCF7 cells assessed as accumulation at sub-G1 phase at 2 uM after 48 hrs by propidium iodide staining based flow cytometry; format: functional
How it was run: (§2)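 MCF7, MDA-MB231 and non-cancer 184B5 breast cells exposed to 2 μM for 48 h, then cell-cycle analysis by flow cytometry; duplicates, repeated three times.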

[7] = test system: 184B5; assay: Cell cycle arrest in human 184B5 cells at 2 uM after 48 hrs by propidium iodide staining based flow cytometry; details: 184b5, 48 h; how it was run: as §2
[8] = test system: MCF7; assay: Cell cycle arrest in human MCF7 cells assessed as DNA content at 2 uM after 24 hrs by BrdU incorporation assay (reference value: 32.9%); format: functional
[9] = test system: MCF7; assay: Cell cycle arrest in human MCF7 cells assessed as DNA content at 2 uM after 48 hrs by BrdU incorporation assay (reference value: 29.4%); format: functional
[10] = test system: MCF7; assay: Inhibition of DNA replication in human MCF7 cells assessed as EdU incorporation at 2 uM pretreated for 48 hrs followed by EdU addition at final 45 mins of 48 hrs incubation time (reference value: 45 to 63%); format: functional; set-up: scale not given: the % may be the effect or the level left
[11] = test system: MCF7; assay: Upregulation of Cyclin-E protein expression in human MCF7 cells at 2 uM after 12 to 24 hrs by Western blot method; format: functional, cell-based
[12] = test system: MCF7; assay: Downregulation of Cyclin-A protein expression in human MCF7 cells at 2 uM after 24 to 72 hrs by Western blot method; format: functional, cell-based
[13] = target: Serine/threonine-protein kinase mTOR (Homo sapiens) (UniProt P42345); assay: Inhibition of mTOR phosphorylation at S2448 residue in human MCF7 cells at 2 uM after 6 hrs by Western blot method; format: cell-based
[14] = target: Serine/threonine-protein kinase mTOR (Homo sapiens) (UniProt P42345); assay: Inhibition of mTOR pathway in human MCF7 cells assessed as reduction in S6K phosphorylation at Thr389 residue at 2 uM after 6 hrs by Western blot method; format: cell-based
[15] = target: Serine/threonine-protein kinase mTOR (Homo sapiens) (UniProt P42345); assay: Inhibition of mTOR pathway in human MCF7 cells assessed as reduction in S6K phosphorylation at Ser371 residue at 2 uM after 6 to 24 hrs by Western blot method; format: cell-based
[16] = Selectivity index, ratio of compound concentration for cell killing activity in human MCF10A cells to compound concentration for cell killing activity in human BT474 cells; format: toxicity, cell-based; details: MCF10A cells versus BT474 cells, read-out: Selectivity Index
[17] = Selectivity index, ratio of compound concentration for cell killing activity in human MCF10A cells to compound concentration for cell killing activity in human CAMA1 cells; format: toxicity, cell-based; details: MCF10A cells versus CAMA1 cells, read-out: Selectivity Index
[18] = Selectivity index, ratio of compound concentration for cell killing activity in human MCF10A cells to compound concentration for cell killing activity in human MDA-MB-231 cells; format: toxicity, cell-based; details: MCF10A cells versus MDA-MB-231 cells, read-out: Selectivity Index
[19] = Selectivity index, ratio of compound concentration for cell killing activity in human MCF10A cells to compound concentration for cell killing activity in human PC3 cells; format: toxicity, cell-based; details: MCF10A cells versus PC3 cells, read-out: Selectivity Index
[20] = Selectivity index, ratio of compound concentration for cell killing activity in human MCF10A cells to compound concentration for cell killing activity in human NCI-H1975 cells; format: toxicity, cell-based; details: MCF10A cells versus NCI-H1975 cells, read-out: Selectivity Index
[21] = Selectivity index, ratio of compound concentration for cell killing activity in human 184B5 cells to compound concentration for cell killing activity in human MDA-MB-453 cells; format: toxicity, cell-based; details: 184B5 cells versus MDA-MB-453 cells, read-out: Selectivity Index
[22] = Selectivity index, ratio of compound concentration for cell killing activity in human 184B5 cells to compound concentration for cell killing activity in human PC3 cells; format: toxicity, cell-based; details: 184B5 cells versus PC3 cells, read-out: Selectivity Index

- IC50 [1]: 1.73 µM
- inhibition [13]: Active
- inhibition [14]: inactive
- inhibition [15]: inactive
Structure (SMILES): COc1ccc2nc3cc(Cl)ccc3c(NCCCN3C(=O)CCSC3c3cccs3)c2c1 (configuration not stated)
- IC50 [2]: 4.96 µM
- Activity [3]: 1 µM
- Activity [4]: 1 µM
- Activity [5]: Non-Toxic
- Activity [6]: Active
- Activity [7]: Non-Toxic
- Activity [8]: 0.7%
- Activity [9]: 0.9%
- Activity [10]: 5%
- Activity [11]: Active
- Activity [12]: Active
- selectivity ratio [16]: 3 to 6
- selectivity ratio [17]: 3 to 6
- selectivity ratio [18]: 3 to 6
- selectivity ratio [19]: 3 to 6
- selectivity ratio [20]: 3 to 6
- selectivity ratio [21]: 3 to 6
- selectivity ratio [22]: 3 to 6
